Assay results published in ChEMBL document CHEMBL1129563, “Opioid antagonist activity of naltrexone-derived bivalent ligands: importance of a properly oriented molecular scaffold to guide "address" recognition at kappa opioid receptors” (J Med Chem, 1996).

Key:
[1] = biological target: T1, Mu-type opioid receptor (Cavia porcellus, UniProt P97266); assay: Opioid receptor mu 1 antagonistic activity in guinea pig ileum; type: functional, tissue-based
Procedure, shortened: (§1)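 Antagonism was tested on electrically stimulated guinea pig ileum (morphine, EK, DAMGO, U-50488) and mouse vas deferens (DADLE, DPDPE). Antagonist (usually 100 nM, some at 20 nM) was incubated 15 min before agonist. IC50 ratio is agonist IC50 with antagonist over control IC50 in the same preparation. Ke = [antagonist]/(IC50 ratio − 1). Three or more replicates were run. Selectivity is given as Ke ratios.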

[2] = test system: Delta-type opioid receptor; assay: Delta opioid activity on Mouse vas deference using DADLE as standard; procedure, shortened: as §1
[3] = Mu opioid activity was evaluated on electrically stimulated guinea pig ileum by using morphine(M) as standard.; type: tissue-based; procedure, shortened: as §1
[4] = biological target: Mu-type opioid receptor (Cavia porcellus) (UniProt P97266); assay: Ke value is obtained from IC50 ratio value when compared with Opioid receptor mu 1 agonist in Guinea pig Ileum using DAMGO as radioligand; type: functional, tissue-based; procedure, shortened: as §1
Sequence of Mu-type opioid receptor (Cavia porcellus) (P97266 whole entry): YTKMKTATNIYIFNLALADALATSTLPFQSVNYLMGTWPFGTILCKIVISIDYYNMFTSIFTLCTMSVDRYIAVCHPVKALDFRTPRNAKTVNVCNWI

[5] = Kappa opioid activity was evaluated on electrically stimulated guinea pig ileum by using ethylketazocine (EK) as standard.; type: tissue-based; procedure, shortened: as §1
[6] = biological target: Kappa-type opioid receptor (Cavia porcellus) (UniProt P41144); assay: Ke value was obtained from IC50 ratio values when compared with Opioid receptor kappa 1 agonist in Guinea pig Ileum using EK as radioligand; type: functional, tissue-based; procedure, shortened: as §1
Sequence of Kappa-type opioid receptor (Cavia porcellus) (P41144 whole entry): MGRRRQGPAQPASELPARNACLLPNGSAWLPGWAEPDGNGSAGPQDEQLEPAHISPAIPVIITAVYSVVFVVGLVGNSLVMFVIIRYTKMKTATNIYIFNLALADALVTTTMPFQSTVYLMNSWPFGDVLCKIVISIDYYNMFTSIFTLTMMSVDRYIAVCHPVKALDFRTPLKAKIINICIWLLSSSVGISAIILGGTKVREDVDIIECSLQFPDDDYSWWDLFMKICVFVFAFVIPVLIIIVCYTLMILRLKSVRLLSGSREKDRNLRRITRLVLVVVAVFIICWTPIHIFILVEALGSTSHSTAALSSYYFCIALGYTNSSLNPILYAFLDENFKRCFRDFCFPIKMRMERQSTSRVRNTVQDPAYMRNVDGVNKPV

[7] = biological target: T2, Kappa-type opioid receptor (Cavia porcellus, UniProt P41144); assay: Binding affinity against Opioid receptor kappa 1 in Guinea pig brain membranes; type: cell membranes, Membrane
T2 sequence (P41144 whole entry): as above
Procedure, shortened: (§2)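 Competition binding against radioligands in guinea pig brain membranes. μ sites used [3H]DAMGO. κ sites used [3H]EK with 1 μM DAMGO, and δ sites used [3H]DADLE with 1 μM DAMGO. Ki is the geometric mean of three replicates. Selectivity is given as δ/μ and κ/μ Ki ratios.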

[8] = biological target: T3, Opioid receptors; mu & delta (Homo sapiens) (UniProt P41143+P35372); assay: Selectivity ratio between delta and mu opioid receptor from guinea pig brain membrane; procedure, shortened: as §2
T3 sequence (P35372 whole entry, looked up): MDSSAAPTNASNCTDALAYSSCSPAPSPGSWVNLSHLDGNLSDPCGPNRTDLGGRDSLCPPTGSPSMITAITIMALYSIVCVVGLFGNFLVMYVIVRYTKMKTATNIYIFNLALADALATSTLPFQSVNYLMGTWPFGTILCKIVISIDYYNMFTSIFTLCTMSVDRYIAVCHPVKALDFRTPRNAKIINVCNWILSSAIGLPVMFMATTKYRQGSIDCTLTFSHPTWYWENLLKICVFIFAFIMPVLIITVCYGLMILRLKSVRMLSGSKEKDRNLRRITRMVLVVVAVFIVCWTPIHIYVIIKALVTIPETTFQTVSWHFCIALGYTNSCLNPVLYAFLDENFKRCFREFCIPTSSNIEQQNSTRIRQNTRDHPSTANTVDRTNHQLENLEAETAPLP
T3 sequence (P41143 whole entry, looked up): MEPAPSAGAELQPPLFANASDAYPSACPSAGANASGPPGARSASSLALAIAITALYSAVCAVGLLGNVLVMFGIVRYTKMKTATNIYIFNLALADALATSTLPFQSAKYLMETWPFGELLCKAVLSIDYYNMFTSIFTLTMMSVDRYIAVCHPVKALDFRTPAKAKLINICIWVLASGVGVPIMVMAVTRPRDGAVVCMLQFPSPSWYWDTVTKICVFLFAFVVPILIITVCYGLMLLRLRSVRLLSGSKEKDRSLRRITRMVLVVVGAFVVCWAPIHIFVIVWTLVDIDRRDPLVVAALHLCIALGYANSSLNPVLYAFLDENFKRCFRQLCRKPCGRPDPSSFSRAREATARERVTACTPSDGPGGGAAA

[9] = biological target: T4, Opioid receptors; mu & kappa (Homo sapiens) (UniProt P41145+P35372); assay: Selectivity ratio between kappa and mu opioid receptor from guinea pig brain membrane; procedure, shortened: as §2
T4 sequence (P35372 whole entry, looked up): as the sequence (P35372 whole entry, looked up) above
T4 sequence (P41145 whole entry, looked up): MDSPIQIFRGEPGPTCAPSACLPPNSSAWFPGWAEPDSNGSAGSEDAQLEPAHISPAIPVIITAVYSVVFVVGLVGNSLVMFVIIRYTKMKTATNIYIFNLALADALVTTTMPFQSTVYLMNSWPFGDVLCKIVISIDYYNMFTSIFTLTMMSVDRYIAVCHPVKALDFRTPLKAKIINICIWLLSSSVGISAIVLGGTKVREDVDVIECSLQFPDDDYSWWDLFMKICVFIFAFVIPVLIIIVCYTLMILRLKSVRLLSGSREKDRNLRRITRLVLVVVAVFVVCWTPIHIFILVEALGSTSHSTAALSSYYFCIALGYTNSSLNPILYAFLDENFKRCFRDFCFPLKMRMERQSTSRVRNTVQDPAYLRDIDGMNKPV

[10] = biological target: Delta-type opioid receptor (Homo sapiens) (UniProt P41143); assay: Selectivity ratio between Ke value to that of DAMGO (using DPDPE as agonist; delta agonist/DAMGO); type: functional
Sequence of Delta-type opioid receptor (Homo sapiens) (P41143 whole entry): as the sequence (P41143 whole entry, looked up) above
Procedure, shortened: (§3)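 Ke values came from IC50 ratios (n ≥ 3) in GPI and MVD, with antagonist preincubated 15 min. Ke = [antagonist]/(IC50 ratio − 1). The reported ratio is Ke against a κ agonist (EK, U-50488) or δ agonist (DADLE, DPDPE) divided by Ke against DAMGO.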

[11] = biological target: T4, Opioid receptors; mu & kappa (Homo sapiens); assay: Selectivity ratio between kappa to that of mu opioid receptor; type: protein assay; procedure, shortened: as §1
[12] = biological target: Delta-type opioid receptor (Mus musculus) (UniProt P32300); assay: Ke value was obtained from IC50 ratio value when compared with delta opioid agonist in MVD preparations using DADLE as radioligand; type: functional; procedure, shortened: as §1
Sequence of Delta-type opioid receptor (Mus musculus) (P32300 whole entry): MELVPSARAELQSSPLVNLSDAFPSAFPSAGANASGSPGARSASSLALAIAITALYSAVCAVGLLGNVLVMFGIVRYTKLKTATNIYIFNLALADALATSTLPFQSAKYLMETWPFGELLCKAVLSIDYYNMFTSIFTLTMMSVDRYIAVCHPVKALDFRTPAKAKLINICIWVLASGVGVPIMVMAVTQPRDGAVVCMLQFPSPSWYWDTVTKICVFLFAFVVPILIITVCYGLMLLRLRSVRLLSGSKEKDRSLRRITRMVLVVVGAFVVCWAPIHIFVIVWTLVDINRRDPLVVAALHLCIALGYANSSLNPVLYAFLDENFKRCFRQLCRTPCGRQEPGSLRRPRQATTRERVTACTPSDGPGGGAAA

[13] = biological target: T1, Mu-type opioid receptor; assay: Binding affinity against Opioid receptor mu 1 in Guinea pig brain membranes; type: cell membranes, Membrane; procedure, shortened: as §2
[14] = biological target: Delta-type opioid receptor (Homo sapiens) (UniProt P41143); assay: Ke value was obtained from IC50 ratio value when compared with delta opioid agonist in […] using DPDPE as radioligand; type: functional, tissue-based; settings: target entry is the homologue from another species
[15] = biological target: Kappa-type opioid receptor (Cavia porcellus) (UniProt P41144); assay: Ke value was obtained from IC50 ratio value when compared with Opioid receptor kappa 1 agonist in Guinea pig Ileum using U-50488 as radioligand; type: functional, tissue-based; procedure, shortened: as §1
[16] = biological target: Kappa-type opioid receptor (Homo sapiens) (UniProt P41145); assay: Selectivity ratio between Ke value to that of DAMGO (using U-50488 as agonist; k agonist/DAMGO); type: functional; procedure, shortened: as §3
Sequence of Kappa-type opioid receptor (Homo sapiens) (P41145 whole entry): as the sequence (P41145 whole entry, looked up) above

[17] = biological target: T2, Kappa-type opioid receptor; assay: Binding affinity against Kappa Opioid receptor in Guinea pig brain membranes; type: cell membranes, Membrane; procedure, shortened: as §2
[18] = test system: Mus musculus; assay: Antagonistic activity after subcutaneous administration (6.2 umol/kg) with a peak time of 30 mins in mice (using morphine as agonist, mu selective); type: functional; settings: sc, 0.5 h
Procedure, shortened: (§4)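 Tail-flick test in Swiss Webster mice. The antagonist was given sc at 6.2 μmol/kg, timed so its 30 min peak fell at the centre of the observation period. Morphine and U-50488 were given sc (μmol/kg) and DPDPE icv (nmol/mouse). Agonist ED50 was found in control and treated mice and expressed as the treated/control ED50 ratio.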

[19] = biological target: Kappa-type opioid receptor (Homo sapiens) (UniProt P41145); assay: Selectivity ratio between Ke value to that of DAMGO (using EK as agonist; k agonist/DAMGO); type: functional; procedure, shortened: as §3
[20] = biological target: Delta-type opioid receptor (Homo sapiens) (UniProt P41143); assay: Selectivity ratio between Ke value to that of DAMGO (using DADLE as agonist; delta agonist/DAMGO); type: functional; procedure, shortened: as §3
[21] = biological target: Mu-type opioid receptor (Cavia porcellus) (UniProt P97266); assay: Ke value was obtained from IC50 ratio value when compared with Opioid receptor mu 1 agonist in Guinea pig Ileum using DAMGO as radioligand; type: functional, tissue-based; procedure, shortened: as §1
[22] = test system: Mus musculus; assay: Antagonistic activity after […] with a peak time of 30 mins in mice (using DPDPE as agonist, delta selective); type: functional; procedure, shortened: as §4
[23] = biological target: Kappa-type opioid receptor (Cavia porcellus) (UniProt P41144); assay: Ke value was obtained from IC50 ratio value when compared with kappa opioid agonist in Guinea pig Ileum using EK as radioligand; type: functional, tissue-based; procedure, shortened: as §1
[24] = Ratio of antagonistic activity of treated/control; antinociceptive effect of U-50488 opioid agonist in Mice; type: functional; procedure, shortened: as §4
[25] = Ratio of antagonistic activity of treated/control; antinociceptive effect of DPDPE opioid agonist in Mice; type: functional; procedure, shortened: as §4
[26] = Ratio of antagonistic activity treated/control in Mice; antinociceptive effect of morphine opioid agonist in Mice; type: functional; procedure, shortened: as §4
[27] = test system: Mus musculus; assay: Antagonistic activity after subcutaneous administration (6.2 umol/kg) with a peak time of 30 mins in mice (using U-50488 as agonist, kappa selective); type: functional; settings: sc, 0.5 h; procedure, shortened: as §4
[28] = biological target: T3, Opioid receptors; mu & delta (Homo sapiens); assay: Selectivity ratio between delta to that of mu opioid receptor; type: protein assay; procedure, shortened: as §1
[29] = Selectivity ratio between DADLE and ethylketazocine potencies in GPI and MVD preparations; procedure, shortened: as §1
[30] = biological target: Delta-type opioid receptor (Mus musculus) (UniProt P32300); assay: Ke value is obtained from IC50 ratio values when compared with delta opioid agonists in MVD preparations using DADLE as radioligand; type: functional; procedure, shortened: as §1
[31] = Selectivity ratio between morphine and ethylketazocine potencies in GPI and MVD preparations; procedure, shortened: as §1

T1 sequence (P97266 whole entry): as the sequence (P97266 whole entry) above

In the case of `N=C(N)[C@]1(N)CC[C@@]2(O)[C@H]3Cc4ccc(O)c5c4[C@@]2(CCN3CC2CC2)[C@H]1O5`, the IC50 [1] is reported as 18 nM.
`N[C@@]1(C(=O)O)CC[C@@]2(O)[C@H]3Cc4ccc(O)c5c4C2(CCN3CC2CC2)[C@H]1O5` gave an IC50 ratio [2] of 1.1, an IC50 ratio [3] of 4.8 and a Ke [4] of 27 nM. The IC50 ratio [5] was 1.9 and the Ke [6] was 10 nM.
Work on `N[C@@]1(C2=NC(=O)[C@@]3(CC[C@@]4(O)[C@H]5Cc6ccc(O)c7c6C4(CCN5CC4CC4)[C@H]3O7)N2)CC[C@@]2(O)[C@H]3Cc4ccc(O)c5c4C2(CCN3CC2CC2)[C@H]1O5` yielded an IC50 ratio [2] of 0.87, an IC50 ratio [3] of 11.8 and a Ke [4] of 0.46 nM. The IC50 ratio [5] was 1.1, the Ki [7] was 5.8 nM and the Ke ratio [8] was 151. For the same compound, the Ke ratio [9] was 5.
Work on `NC1=NC([C@]2(N)CC[C@@]3(O)[C@H]4Cc5ccc(O)c6c5C3(CCN4CC3CC3)[C@H]2O6)=N[C@]12CC[C@@]1(O)[C@H]3Cc4ccc(O)c5c4C1(CCN3CC1CC1)[C@H]2O5` yielded an IC50 ratio [2] of 2.8, an IC50 ratio [3] of 65 and an IC50 ratio [5] of 9.1. For the same compound, the Ke ratio [10] was 943, the Ke ratio [11] was 40 and the Ke [12] was 57 nM. For the same compound, the Ki [13] was 0.98 nM, the Ke ratio [8] was 187 and the Ke [14] was 66 nM. The Ke [15] was 4.7 nM, the Ke ratio [16] was 67 and the Ki [17] was 88 nM. The ED50 [18] was 68.7 µmol/kg, the Ke ratio [9] was 90 and the Ke ratio [19] was 171. The Ke ratio [20] was 814, the Ke [21] was 0.07 nM and the ED50 [22] was 16 nM mouse-1. It also gave a Ke [23] of 12 nM, an ED50 ratio [24] of 0.72 and an ED50 ratio [25] of 0.66. For the same compound, the ED50 ratio [26] was 4, the ED50 [27] was 25.6 µmol/kg and the Ke ratio [28] was 184.
For `N#C[C@@]1(N)CC[C@@]2(O)[C@H]3Cc4ccc(O)c5c4C2(CCN3CC2CC2)[C@H]1O5`, the IC50 ratio [2] was 2.5, the IC50 ratio [3] was 79 and the Ke [4] was 1.3 nM. The IC50 ratio [5] was 17.5, the Ke ratio [29] was 52 and the Ke [30] was 67 nM. For the same compound, the Ke ratio [31] was 4.7 and the Ke [6] was 6 nM.
`N[C@]1(C(=O)O)CC[C@@]2(O)[C@H]3Cc4ccc(O)c5c4C2(CCN3CC2CC2)[C@H]1O5` gave an IC50 ratio [2] of 1.7, an IC50 ratio [3] of 154 and a Ke [4] of 0.65 nM. For the same compound, the IC50 ratio [5] was 6.2, the Ke selectivity ratio [11] was 30 and the Ke [30] was 139 nM. It also gave a Ke [6] of 19 nM and a Ke selectivity ratio [28] of 214.
Work on `NC(=O)[C@]1(N)CC[C@@]2(O)[C@H]3Cc4ccc(O)c5c4C2(CCN3CC2CC2)[C@H]1O5` yielded an IC50 ratio [2] of 0.89, an IC50 ratio [3] of 11.2 and a Ke [4] of 9.8 nM. The IC50 ratio [5] was 3.3, the Ke ratio [11] was 4.5 and the Ke [6] was 44 nM.
`CC(=O)NC1=NC([C@]2(NC(C)=O)CC[C@@]3(O)[C@H]4Cc5ccc(O)c6c5C3(CCN4CC3CC3)[C@H]2O6)=N[C@]12CC[C@@]1(O)[C@H]3Cc4ccc(O)c5c4C1(CCN3CC1CC1)[C@H]2O5` gave an IC50 ratio [2] of 1.4, an IC50 ratio [3] of 11.7 and a Ke [4] of 1.9 nM. For the same compound, the IC50 ratio [5] was 3.3, the Ke ratio [31] was 23 and the Ke [6] was 44 nM.
Compound `O=C1NC(=O)[C@@]2(CC[C@@]3(O)[C@H]4Cc5ccc(O)c6c5[C@@]3(CCN4CC3CC3)[C@H]2O6)N1` has an IC50 [1] of 71 nM.
